According to ChEMBL document CHEMBL5247578, “Effective synthesis of benzimidazoles-imidazo[1,2-a]pyrazine conjugates: A comparative study of mono-and bis-benzimidazoles for antitumor activity” (Eur J Med Chem, 2019):
Blank lines part the entries; values can stand above or below the compound they belong to.

Experiments:
[1] = n-Octanol/phosphate buffer partition coefficient, logP of the compound at pH 7.4 incubated for 85 mins by shake-flask method; format: physicochemical
In short: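 Octanol–water partition by shake-flask: n-octanol with 0.15 M phosphate buffer pH 7.4 at 10:1 volumes. Buffer-phase absorbance read before mixing, then shaken 50 min and centrifuged at 2500 rpm for 35 min. Buffer absorbance read again; P = (Ai−Af)/Af × Vw/Vo.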

MCF7 = experiment: Antiproliferative activity against human MCF7 cells assessed as cell growth inhibition at 10 uM incubated for 48 hrs by sulforhodamine B assay relative to control; format: functional
In short: (§1)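 NCI-60 single-dose screen at 10^-5 M. Cells grown in RPMI 1640 with 5% FBS and 2 mM L-glutamine, plated at 5,000–40,000 cells/well, and preincubated 24 h. Drug (DMSO stock) added and incubated 48 h at 37 °C, 5% CO2. Adherent cells fixed with cold TCA, stained with 0.4% SRB in 1% acetic acid, dye solubilized in 10 mM trizma base, A515 read. Percent growth taken against time-zero and untreated control.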

PC-3 = experiment: Antiproliferative activity against human PC-3 cells assessed as cell growth inhibition at 10 uM incubated for 48 hrs by sulforhodamine B assay relative to control; format: functional; in short: as §1
UO-31 = experiment: Antiproliferative activity against human UO-31 cells assessed as cell growth inhibition at 10 uM incubated for 48 hrs by sulforhodamine B assay relative to control; format: functional; in short: as §1
SN12C = experiment: Antiproliferative activity against human SN12C cells assessed as cell growth inhibition at 10 uM incubated for 48 hrs by sulforhodamine B assay relative to control; format: functional; in short: as §1
RXF 393 = experiment: Antiproliferative activity against human RXF 393 cells assessed as cell growth inhibition at 10 uM incubated for 48 hrs by sulforhodamine B assay relative to control; format: functional; in short: as §1
786-0 = experiment: Antiproliferative activity against human 786-0 cells assessed as cell growth inhibition at 10 uM incubated for 48 hrs by sulforhodamine B assay relative to control; format: functional
In short: (§2)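 Single-dose NCI-60 prescreen at 10^-5 M. Cells in RPMI 1640 with 5% FBS and 2 mM L-glutamine, seeded 5,000–40,000 cells/well with 24 h preincubation, then drug exposure for 48 h at 37 °C under 5% CO2. Growth read by SRB staining of TCA-fixed cells at 515 nm against time-zero and untreated controls. Negative growth values denote cell kill.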

NCI/ADR-RES = experiment: Antiproliferative activity against human NCI/ADR-RES cells assessed as cell growth inhibition at 10 uM incubated for 48 hrs by sulforhodamine B assay relative to control; format: functional; in short: as §1
OVCAR-8 = experiment: Antiproliferative activity against human OVCAR-8 cells assessed as cell growth inhibition at 10 uM incubated for 48 hrs by sulforhodamine B assay relative to control; format: functional; in short: as §1
OVCAR-5 = experiment: Antiproliferative activity against human OVCAR-5 cells assessed as cell growth inhibition at 10 uM incubated for 48 hrs by sulforhodamine B assay relative to control; format: functional; in short: as §1
SK-MEL-2 = experiment: Antiproliferative activity against human SK-MEL-2 cells assessed as cell growth inhibition at 10 uM incubated for 48 hrs by sulforhodamine B assay relative to control; format: functional; in short: as §1
MDA-MB-435 = experiment: Antiproliferative activity against human MDA-MB-435 cells assessed as cell growth inhibition at 10 uM incubated for 48 hrs by sulforhodamine B assay relative to control; format: functional; in short: as §1
M14 = experiment: Antiproliferative activity against human M14 cells assessed as cell growth inhibition at 10 uM incubated for 48 hrs by sulforhodamine B assay relative to control; format: functional; in short: as §1
LOX IMVI = experiment: Antiproliferative activity against human LOX IMVI cells assessed as cell growth inhibition at 10 uM incubated for 48 hrs by sulforhodamine B assay relative to control; format: functional; in short: as §1
SNB-75 = experiment: Antiproliferative activity against human SNB-75 cells assessed as cell growth inhibition at 10 uM incubated for 48 hrs by sulforhodamine B assay relative to control; format: functional; in short: as §1
SF-539 = experiment: Antiproliferative activity against human SF-539 cells assessed as cell growth inhibition at 10 uM incubated for 48 hrs by sulforhodamine B assay relative to control; format: functional; in short: as §1
SW-620 = experiment: Antiproliferative activity against human SW620 cells assessed as cell growth inhibition at 10 uM incubated for 48 hrs by sulforhodamine B assay relative to control; format: functional; in short: as §1
KM12 = experiment: Antiproliferative activity against human KM12 cells assessed as cell growth inhibition at 10 uM incubated for 48 hrs by sulforhodamine B assay relative to control; format: functional; in short: as §1
HT-29 = experiment: Antiproliferative activity against human HT-29 cells assessed as cell growth inhibition at 10 uM incubated for 48 hrs by sulforhodamine B assay relative to control; format: functional; in short: as §1
HCT-15 = experiment: Antiproliferative activity against human HCT-15 cells assessed as cell growth inhibition at 10 uM incubated for 48 hrs by sulforhodamine B assay relative to control; format: functional
In short: (§3)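 NCI-60 one-dose prescreen at 10^-5 M. Cells grown in RPMI 1640 with 5% FBS and 2 mM glutamine, preincubated 24 h, then exposed 48 h at 37 °C. Adherent lines TCA-fixed, SRB-stained, A515 read. Growth percent relative to time-zero and control; negative values mean cell kill.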

HCT-116 = experiment: Antiproliferative activity against human HCT-116 cells assessed as cell growth inhibition at 10 uM incubated for 48 hrs by sulforhodamine B assay relative to control; format: functional; in short: as §3
NCI-H522 = experiment: Antiproliferative activity against human NCI-H522 cells assessed as cell growth inhibition at 10 uM incubated for 48 hrs by sulforhodamine B assay relative to control; format: functional; in short: as §1
NCI-H460 = experiment: Antiproliferative activity against human NCI-H460 cells assessed as cell growth inhibition at 10 uM incubated for 48 hrs by sulforhodamine B assay relative to control; format: functional; in short: as §1
NCI-H23 = experiment: Antiproliferative activity against human NCI-H23 cells assessed as cell growth inhibition at 10 uM incubated for 48 hrs by sulforhodamine B assay relative to control; format: functional; in short: as §1
NCI-H226 = experiment: Antiproliferative activity against human NCI-H226 cells assessed as cell growth inhibition at 10 uM incubated for 48 hrs by sulforhodamine B assay relative to control; format: functional; in short: as §1
HOP-92 = experiment: Antiproliferative activity against human HOP-92 cells assessed as cell growth inhibition at 10 uM incubated for 48 hrs by sulforhodamine B assay relative to control; format: functional; in short: as §3
A549 = experiment: Antiproliferative activity against human A549 cells assessed as cell growth inhibition at 10 uM incubated for 48 hrs by sulforhodamine B assay relative to control; format: functional; in short: as §2
RPMI-8226 = experiment: Antiproliferative activity against human RPMI-8226 cells assessed as cell growth inhibition at 10 uM incubated for 48 hrs by sulforhodamine B assay relative to control; format: functional; in short: as §1
CCRF-CEM = experiment: Antiproliferative activity against human CCRF-CEM cells assessed as cell growth inhibition at 10 uM incubated for 48 hrs by sulforhodamine B assay relative to control; format: functional; in short: as §2
NCI-H322M = experiment: Antiproliferative activity against human NCI-H322M cells assessed as cell growth inhibition at 10 uM incubated for 48 hrs by sulforhodamine B assay relative to control; format: functional; in short: as §1

logD at 1.417 h [1]: 1.51
SMILES: Clc1ccc(-c2cn3ccnc3c(-c3ccc4ncn(C5CCCCC5)c4c3)n2)cc1
inhibition at 10 µM (MCF7): 21.8%
inhibition at 10 µM (PC-3): 24.6%
inhibition at 10 µM (UO-31): 36.1%
inhibition at 10 µM (SN12C): 13.5%
inhibition at 10 µM (RXF 393): 6.73%
inhibition at 10 µM (786-0): 12.1%
inhibition at 10 µM (NCI/ADR-RES): 11.1%
inhibition at 10 µM (OVCAR-8): 3.78%
inhibition at 10 µM (OVCAR-5): 0.84%
inhibition at 10 µM (SK-MEL-2): 10.9%
inhibition at 10 µM (MDA-MB-435): 36.7%
inhibition at 10 µM (M14): 10%
inhibition at 10 µM (LOX IMVI): 14.8%
inhibition at 10 µM (SNB-75): 31.1%
inhibition at 10 µM (SF-539): 6.3%
inhibition at 10 µM (SW-620): 14%
inhibition at 10 µM (KM12): 10.6%
inhibition at 10 µM (HT-29): 16.4%
inhibition at 10 µM (HCT-15): 15.5%
inhibition at 10 µM (HCT-116): 7.34%
inhibition at 10 µM (NCI-H522): 19.8%
inhibition at 10 µM (NCI-H460): 4.14%
inhibition at 10 µM (NCI-H23): 4.11%
inhibition at 10 µM (NCI-H226): 19.4%
inhibition at 10 µM (HOP-92): 30.5%
inhibition at 10 µM (A549): 11.6%
inhibition at 10 µM (RPMI-8226): 19%
inhibition at 10 µM (CCRF-CEM): 11.4%

logD at 1.417 h [1]: 2.01
SMILES: Fc1ccc(-c2cn3ccnc3c(-c3ccc4ncn(C5CCCCC5)c4c3)n2)cc1
inhibition at 10 µM (MCF7): 9.17%
inhibition at 10 µM (PC-3): 53.6%
inhibition at 10 µM (UO-31): 37.8%
inhibition at 10 µM (SN12C): 3.97%
inhibition at 10 µM (RXF 393): 24.4%
inhibition at 10 µM (786-0): 11.2%
inhibition at 10 µM (NCI/ADR-RES): 0.69%
inhibition at 10 µM (OVCAR-8): 9.54%
inhibition at 10 µM (OVCAR-5): 10.3%
inhibition at 10 µM (SK-MEL-2): 9.82%
inhibition at 10 µM (MDA-MB-435): 1.78%
inhibition at 10 µM (M14): 2.98%
inhibition at 10 µM (LOX IMVI): 3.5%
inhibition at 10 µM (SNB-75): 21%
inhibition at 10 µM (SF-539): 17.3%
inhibition at 10 µM (SW-620): 8.38%
inhibition at 10 µM (KM12): 3.49%
inhibition at 10 µM (HCT-15): 7.59%
inhibition at 10 µM (HCT-116): 18%
inhibition at 10 µM (NCI-H522): 15.5%
inhibition at 10 µM (NCI-H460): 6.12%
inhibition at 10 µM (NCI-H322M): 0.01%
inhibition at 10 µM (NCI-H23): 2.36%
inhibition at 10 µM (NCI-H226): 23.3%
inhibition at 10 µM (HOP-92): 35.2%
inhibition at 10 µM (A549): 12.8%
inhibition at 10 µM (RPMI-8226): 50.1%
inhibition at 10 µM (CCRF-CEM): 33.4%

logD at 1.417 h [1]: 1.96
SMILES: CCc1ccc(-c2cn3ccnc3c(-c3ccc4ncn(Cc5ccccc5)c4c3)n2)cc1
inhibition at 10 µM (MCF7): 58%
inhibition at 10 µM (PC-3): 50.4%
inhibition at 10 µM (UO-31): 57.9%
inhibition at 10 µM (SN12C): 22.5%
inhibition at 10 µM (RXF 393): 30.7%
inhibition at 10 µM (786-0): 38.1%
inhibition at 10 µM (NCI/ADR-RES): 41.2%
inhibition at 10 µM (OVCAR-8): 30.8%
inhibition at 10 µM (OVCAR-5): 14.9%
inhibition at 10 µM (SK-MEL-2): 14.8%
inhibition at 10 µM (MDA-MB-435): 50.9%
inhibition at 10 µM (M14): 36.4%
inhibition at 10 µM (LOX IMVI): 50.1%
inhibition at 10 µM (SNB-75): 29.3%
inhibition at 10 µM (SF-539): 21.2%
inhibition at 10 µM (SW-620): 18.8%
inhibition at 10 µM (KM12): 45.7%
inhibition at 10 µM (HT-29): 68.8%
inhibition at 10 µM (HCT-15): 74.7%
inhibition at 10 µM (HCT-116): 61.2%
inhibition at 10 µM (NCI-H522): 45.9%
inhibition at 10 µM (NCI-H460): 42%
inhibition at 10 µM (NCI-H322M): 0.89%
inhibition at 10 µM (NCI-H23): 23%
inhibition at 10 µM (NCI-H226): 1.48%
inhibition at 10 µM (HOP-92): 36.1%
inhibition at 10 µM (A549): 45.4%
inhibition at 10 µM (RPMI-8226): 55.4%
inhibition at 10 µM (CCRF-CEM): 49.7%
